We go through 16 compounds from ChEMBL document CHEMBL5154639, “Anti-schistosomal activities of quinoxaline-containing compounds: From hit identification to lead optimisation” (Eur J Med Chem, 2021).

Series [1] deals with Schistosoma mansoni. The experiment in a line: Antischistosomal activity against adult stage of Schistosoma mansoni assessed as inhibition of oviposition at 0.0024 to 10 uM measured after 72 hrs. It counts as functional, organism-based. As to conditions: dose 0.0095-10 µM, in the assay text read “0.0095 to 10 uM” for “0.0024 to 10 uM”. In a few lines: (§1)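 7-week adult worm pairs, 1–3 pairs per well in duplicate, in DMEM with 10% FCS, L-glutamine and antibiotics, incubated 72 h at 37°C, 5% CO2. Concentrations were 0.78–50 µM in 0.5% DMSO, with some titrations at 0.0095–10 or 0.0095–5 µM. Controls were 0.5% DMSO and praziquantel 10 µM. Motility was measured by digital image analysis, and eggs were collected, formalin-fixed and counted.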

The subject of series [2] is Schistosoma mansoni. The experiment in a line: Antischistosomal activity against adult stage of Schistosoma mansoni assessed as absence of body/gut movement, plate detachment and severe damage to the tegument at 25 to 50 uM measured after 72 hrs. It counts as functional, organism-based. As to conditions: dose 25-50 µM. The procedure, abridged:
as §1

Series [3] has as its system Schistosoma mansoni. As to the kind of experiment: Antischistosomal activity against adult stage of Schistosoma mansoni assessed as inhibition of in vitro laid eggs production at 12.5 uM measured after 72 hrs. It counts as functional, organism-based. In a few lines:
as §1

Series [4] has as its system Schistosoma mansoni. As to the kind of experiment: Antischistosomal activity against adult stage of Schistosoma mansoni assessed as cessation of worm motility at 6.25 to 12.5 uM measured after 72 hrs. In kind it is functional, organism-based. As to conditions: dose 6.25-12.5 µM. In a few lines: as §1
In series [5] the test system is Schistosoma japonicum. The experiment in a line: Antischistosomal activity against adult stage of Schistosoma japonicum assessed as parasite death at 100 nM measured after 72 hrs by microscopic method. In kind it is functional, organism-based. The procedure, abridged: (§2)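 Adult males (Egyptian isolate for S. haematobium, hamster-derived; Philippine isolate for S. japonicum, mouse-derived), about 5 per well in Basch 169 medium with antibiotics and 4% FBS, acclimated overnight at 37°C, 5% CO2. Compound added at 100 nM final in DMSO. Shape, density and motility scored by microscope with constrained descriptors at 5, 24, 48 and 72 h. Triplicate, sometimes duplicate.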

Series [6] has as its system Schistosoma japonicum. The experiment in a line: Antischistosomal activity against adult stage of Schistosoma japonicum assessed as inhibition of parasite motility at 100 nM measured after 24 to 72 hrs by microscopic method. As to conditions: time 24-72 hrs. It counts as functional, organism-based. The procedure, abridged: as §2
The subject of series [7] is Schistosoma haematobium. As to the kind of experiment: Antischistosomal activity against Schistosoma haematobium assessed as inhibition of parasite movement at 100 nM measured after 24 to 72 hrs by microscopic method. As to conditions: time 24-72 hrs. In kind it is functional, organism-based. In a few lines: as §2
Series [8] deals with Schistosoma mansoni. As to the kind of experiment: Antischistosomal activity against adult stage of Schistosoma mansoni assessed as cessation of worm motility at 3.15 uM measured after 72 hrs. In kind it is functional. The procedure, abridged: as §1
In series [9] the test system is Schistosoma mansoni. As to the kind of experiment: Antischistosomal activity against Schistosoma mansoni Puerto-Rican schistosomula assessed as phenotypic changes measured after 72 hrs. In kind it is functional, organism-based. In a few lines:
(§3)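 Mechanically transformed schistosomula, 120 per well, incubated with compound at 37°C, 5% CO2 for 72 h, at single concentrations (10, 50 µM) or two-fold titrations (0.313–10 µM). Controls were auranofin 10 µM and 0.625% DMSO. Motility and phenotype were scored by automated high-content imaging, and EC50 was taken from two or three replicate titrations.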

Series [10] deals with Schistosoma mansoni. As to the kind of experiment: Antischistosomal activity against Schistosoma mansoni Puerto-Rican schistosomula assessed as inhibition of parasite motility measured after 72 hrs. In kind it is functional, organism-based. The procedure, abridged: as §3
Series [11] can be described thus: Selectivity index, ratio of CC50 for human HepG2 cells measured after 72 hrs to EC50 for antischistosomal activity against adult stage of Schistosoma mansoni measured after 72 hrs. It counts as toxicity. The following applies: read-out: Ratio CC50/EC50.
Series [12] has as its system Schistosoma mansoni. As to the kind of experiment: Antischistosomal activity against adult stage of Schistosoma mansoni assessed as inhibition of parasite motility measured after 72 hrs. In kind it is functional, organism-based. In a few lines: as §1
Series [13] is described as follows: Selectivity index, ratio of CC50 for human HepG2 cells measured after 72 hrs to EC50 for antischistosomal activity against Schistosoma mansoni Puerto-Rican schistosomula measured after 72 hrs. It counts as toxicity. The following applies: read-out: Ratio CC50/EC50.
Series [14] in a line: Cytotoxicity against human HepG2 cells assessed as reduction in cell viability incubated for 24 hrs by MTT assay. In kind it is toxicity, cell-based. In a few lines:
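HepG2 seeded at 2×10^4 cells/well, then after 24 h exposed to 1–200 µM (seven concentrations) for 24 h at 37°C. Controls were 1.25% DMSO and 1% Triton X-100. MTT absorbance was read at 570 nm. Triplicates in three experiments; CC50 by non-linear regression of normalized log-dose curves.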

The nature of series [15]: Cytotoxicity against human HepG2 cells assessed as reduction in cell viability incubated for 72 hrs by MTT assay. It counts as toxicity, cell-based.
The test system of series [16] is Schistosoma mansoni. The experiment in a line: Antischistosomal activity against Schistosoma mansoni Puerto-Rican schistosomula assessed as inhibition of parasite motility at 50 uM measured after 72 hrs. In kind it is functional, organism-based. In a few lines: as §3
The test system of series [17] is Schistosoma japonicum. The experiment in a line: Antischistosomal activity against adult stage of Schistosoma japonicum assessed as inhibition of parasite motility at 100 nM measured after 48 hrs by microscopic method. In kind it is functional, organism-based. The procedure, abridged: as §2
Series [18] has as its system Schistosoma mansoni. As to the kind of experiment: Antischistosomal activity against adult stage of Schistosoma mansoni assessed as inhibition of oviposition at 0.0095 to 10 uM measured after 72 hrs. It counts as functional, organism-based. The following applies: dose 0.0095-10 µM. In a few lines: as §1
For series [19], the system named is Schistosoma mansoni. As to the kind of experiment: Antischistosomal activity against Schistosoma mansoni assessed as parasite death at 10 to 50 uM measured after 48 hrs. In kind it is functional, organism-based. The following applies: dose 10-50 µM. In a few lines:
(§4)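 Miracidia hatched from eggs by light exposure in artificial river water, then washed in CBSS. Set up in CBSS with compound, usually 0.5, 2, 5, 10 and 50 µM, in duplicate, with 1% DMSO as negative control. After 48 h at 26°C, dead, fully transformed and partially transformed larvae were counted.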

Series [20] deals with TK6. The experiment in a line: Cytotoxicity against human TK6 cells assessed as increase in mitotic arrest at 4 uM measured after 24 hrs. As to conditions: tk6, 24 h. In kind it is toxicity, cell-based.
Series [21] in a line: Genotoxicity against human TK6 cells assessed as […] in micronuclei formation at 4 uM measured after 24 hrs. In kind it is toxicity, cell-based. The following applies: tk6, 24 h. The procedure, abridged: (§5)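 TK6 cells, about 2×10^5/ml in RPMI with 10% horse serum, treated 24 h without recovery at 0.5, 2 and 4 µM. Controls were 1% DMSO, MMS 45.4 µM and carbendazim 8.4 µM. Cells were fixed, permeabilized and stained for γH2AX, p53 and DRAQ5, then imaged by flow cytometry. Micronuclei were scored by neural network as %MNi in mononucleated cells. Biomarkers were expressed as fold change, with 1.5-fold as cut-off. Three experiments.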

The nature of series [22]: Genotoxicity against human TK6 cells assessed as […] in micronuclei formation at 0.5 to 2 uM measured after 24 hrs. It counts as toxicity, cell-based. The following applies: tk6, 24 h, dose 0.5-2 µM. In a few lines:
as §5

Series [23] can be described thus: Genotoxicity against human TK6 cells assessed as induction of DNA damage by measuring gammaH2AX level at 0.5 to 4 uM measured after 24 hrs. It counts as toxicity, cell-based. The following applies: tk6, 24 h, dose 0.5-4 µM. In a few lines: as §5
The nature of series [24]: Drug uptake in cytoplasm of human TK6 cells by fluorescence based analysis. It counts as ADME, subcellular. In a few lines:
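Compound autofluorescence was recorded alongside γH2AX and p53 during imaging flow cytometry of TK6 cells treated for 24 h at 0.5–4 µM and fixed with lysis solution.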

The test system of series [25] is Schistosoma mansoni. As to the kind of experiment: Antischistosomal activity against adult stage of Schistosoma mansoni assessed as cessation of worm motility at 0.0095 to 10 uM measured after 72 hrs. In kind it is functional, organism-based. As to conditions: dose 0.0095-10 µM. In a few lines: as §1
In series [26] the test system is Schistosoma mansoni. The experiment in a line: Antischistosomal activity against Schistosoma mansoni assessed as inhibition of miracidial to sporocyst transformation measured after 48 hrs. In kind it is functional, organism-based. The following applies: dose 0.5-5 µM, DDE = dose-dependent effect. In a few lines:
as §4

Series [27] deals with TK6. The experiment in a line: Induction of cell cycle arrest in human TK6 cells assessed as accumulation of cells at G2/M phase at 2 to 4 uM. It counts as toxicity, cell-based. The following applies: tk6, 4 µM, dose 2-4 µM.
Series [28] can be described thus: Genotoxicity against human TK6 cells assessed as induction of DNA damage by measuring nuclear p53 content at 0.5 to 4 uM measured after 24 hrs. As to conditions: tk6, 24 h, dose 0.5-4 µM. In kind it is toxicity, cell-based. In a few lines:
as §5

The test system of series [29] is Schistosoma mansoni. As to the kind of experiment: Antischistosomal activity against juvenile stage of Schistosoma mansoni assessed as increased granularity with reduced movement at 0.156 uM measured after 72 hrs by PI staining based analysis. It counts as functional, organism-based. The procedure, abridged:
(§6)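 Juvenile worms, 20–25 per well, exposed to 10–0.156 µM for 72 h at 37°C, 5% CO2. Controls were 1.25% DMSO, and PZQ and AUR at 15 µM. Motility and phenotype were scored on an adapted WHO-TDR 0–4 scale. Viability was measured by 15 min staining with 2 µg/ml propidium iodide, imaged, and reported as the percentage of PI-positive worms per well.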

Series [30] relates to Schistosoma mansoni. The experiment in a line: Antischistosomal activity against juvenile stage of Schistosoma mansoni assessed as parasite death at 1.25 to 10 uM measured after 72 hrs by PI staining based analysis. It counts as functional, organism-based. As to conditions: dose 1.25-10 µM. In a few lines: as §6

The source made the active and inactive calls.

With `O=[N+]([O-])c1ccc2nc(Nc3cc(F)cc(C(F)(F)F)c3)c(Nc3cc(F)cc(C(F)(F)F)c3)nc2c1`, the outcome in series [1] was Active.

In the case of `c1ccc(/N=c2\sc3ccccc3s\c2=N\c2ccccc2)cc1`, the result in [2] and in series [3] was Active.

As to `Cc1cccc(Nc2nc3ccc([N+](=O)[O-])cc3nc2Nc2cccc(C)c2)c1`, the outcome in series [4] was Active.

As to `O=[N+]([O-])c1ccc2nc(Nc3cc(C(F)(F)F)ccc3F)c(Nc3cc(C(F)(F)F)ccc3F)nc2c1`, the result in series [5], in series [6], in series [7] and in [1] was Active.

Regarding `O=[N+]([O-])c1ccc2nc(Nc3ccccc3)c(Nc3ccccc3)nc2c1`, the Activity in series [8] was determined as 100%. In addition, the outcome in [4] was Active.

Take `COC(=O)c1ccc(Nc2nc3ccc([N+](=O)[O-])cc3nc2Nc2ccc(C(=O)OC)cc2)cc1`: the outcome in series [4] was Active.

On to `Cc1ccc(Nc2nc3ccccc3nc2Nc2ccc(C)c(C)c2)cc1C`, for which the result in [4] was Active.

Regarding `Brc1ccc(Nc2nc3ccccc3nc2Nc2ccc(Br)cc2)cc1`, the EC50 in series [9] turned out to be 3.67 µM; in [10], 1.21 µM; in series [12] it was 0.162 µM. Besides, the selectivity ratio at 72 h turned out to be 28.6 in series [11] and 1.9 in [13]. Also, the CC50 at 24 h in series [14] was determined as 7.12 µM. Moreover, the CC50 at 72 h in series [15] was determined as 4.64 µM.

With `Clc1ccc(Nc2nc3ccc(N4CCCC4)cc3nc2Nc2ccc(Cl)c(Cl)c2)cc1Cl`, in [16], the result was Active.

Turning to `O=[N+]([O-])c1ccc2nc(Nc3cccc(C(F)(F)F)c3)c(Nc3cccc(C(F)(F)F)c3)nc2c1`, the outcome in series [7] and in series [17] was Active.

In the case of `O=[N+]([O-])c1ccc2nc(Nc3ccc(Cl)c(Cl)c3)c(Nc3ccc(Cl)c(Cl)c3)nc2c1`, the outcome in [18], in series [19], in series [4], in series [17], in series [25] and in series [1] was Active. In addition, the outcome in [29] and in series [30] was Active. Also, the Activity entry is “Toxic” in [20]; “Toxic” in [21]; “Non-Toxic” in series [22]; “Non-Toxic” in series [23]; “Dde” in series [26]; “Toxic” in series [27]. Further, in series [28], the Activity entry is on record as “Non-Toxic”. In series [24], the Drug uptake entry is reported as “Active”.

Turning to `FC(F)(F)c1cccc(Nc2nc3ccccc3nc2Nc2cccc(C(F)(F)F)c2)c1`, in series [8], the Activity is 100%. In addition, in series [4], the result was Active.

Take `O=[N+]([O-])c1ccc2nc(Nc3ccc(Cl)cc3)c(Nc3ccc(Cl)cc3)nc2c1`: the outcome in series [17] was Active.

On to `O=C(C1CCCCC1)N1CC(=O)N2CCc3ccccc3C2C1` (stereo not drawn), for which the outcome in series [18], in series [25] and in series [1] was Active.

`O=[N+]([O-])c1ccc2nc(Nc3ccc(C(F)(F)F)cc3)c(Nc3ccc(C(F)(F)F)cc3)nc2c1`: the result in series [5], in series [6] and in [7] was Active.

Take `O=[N+]([O-])c1ccc2nc(Nc3cccc(Cl)c3)c(Nc3cccc(Cl)c3)nc2c1`: the outcome in series [17] was Active.
